The source made the active and inactive calls. No cut-off for these calls is given here.
Key:
MOLT-4 = test: Antiproliferative activity against human MOLT-4 cells assessed as cell growth inhibition; type: functional
Method in brief: (§1)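 Cell lines screened for growth inhibition and GI₅₀ derived. Each value is the mean of 3 independent experiments.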

MDA-MB-435 = test: Antiproliferative activity against human MDA-MB-435 cells assessed as cell growth inhibition; type: functional; method in brief: as §1
HL-60 = test: Antiproliferative activity against human HL-60 cells assessed as cell growth inhibition; type: functional; method in brief: as §1
U-937 = test: Antiproliferative activity against human U-937 cells assessed as cell growth inhibition; type: functional; method in brief: as §1
[1] = Cytotoxicity against hepatocytes (unknown origin) assessed as cell growth by MTT assay relative to control; type: cell-based, Hepatocyte; design: concentration or dose not given beside the values
DU-145 = test: Antiproliferative activity against human DU-145 cells assessed as cell growth inhibition; type: functional; method in brief: as §1
Jurkat = test: Antiproliferative activity against human Jurkat cells assessed as cell growth inhibition; type: functional; method in brief: as §1
K562 [2] = test: Anticancer activity against human K562 cells assessed as cell growth inhibition at 1 uM by MTT assay relative to control; type: functional; details: read-out: GI
Method in brief: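 K562 cells given imatinib 1 µM or test compound 1 µM alone, or imatinib 1 µM plus test compound 1 µM. Proliferation read by MTT assay and expressed as % inhibition.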

KB = test: Antiproliferative activity against human KB cells assessed as cell growth inhibition; type: functional; method in brief: as §1
K562 [3] = test: Downregulation of PCNA expression in human K562 cells at 10 to 20 uM measured after 24 hrs by Western blot analysis; type: functional, cell-based; details: dose microM 10-20, time 24.0 hrs
Method in brief: (§2)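 K562 cells treated at 10 or 20 µM for 24, 48 or 72 h. PCNA and cyclin D1 detected by Western blot, bands quantified and normalised to actin. Means of three separate experiments, SD, P < 0.05.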

K562 [4] = test: Cell cycle arrest in human K562 cells assessed as decrease in cells accumulation at S phase at 5 to 20 uM measured by flow cytometry analysis; type: functional, cell-based; details: dose microM 5-20, time hrs 24-72, TDE = time-dependent effect
Method in brief: (§3)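 K562 cells exposed to 5, 10 or 20 µM and sampled at 24, 48 and 72 h. Phase distribution (G0/G1, S, G2/M) measured by flow cytometry. Untreated and DMSO vehicle controls. SEM of n = 3. Two-tailed t-test, P < 0.05.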

K562 [5] = test: Cell cycle arrest in human K562 cells assessed as accumulation at G2/M phase at 5 uM measured after 24 hrs by flow cytometry analysis; type: functional, cell-based
Method in brief: (§4)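 K562 cells exposed to 5 µM for 24 h, then cell-cycle phase distribution measured by flow cytometry. Untreated cells served as negative control and DMSO as vehicle control. SEM of n = 3. Two-tailed Student's t-test, P < 0.05.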

K562 [6] = test: Cell cycle arrest in human K562 cells assessed as accumulation at S phase at 5 uM measured after 24 hrs by flow cytometry analysis; type: functional, cell-based; method in brief: as §4
[7] = Acute toxicity in po dosed mouse assessed as body weight loss; type: organism-based; details: in vivo
Method in brief: (§5)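 Healthy mice were given oral doses that increased over the study period. Each higher dose was given only if the previous dose was well tolerated. All animals were monitored for body weight loss, behavioural changes and mortality to set the maximum tolerated dose.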

[8] = Antiproliferative activity against human GURAV cells assessed as cell growth inhibition; type: functional; method in brief: as §1
K562 [9] = test: Antiproliferative activity against human K562 cells assessed as cell growth inhibition; type: functional; method in brief: as §1
K562 [10] = test: Cell cycle arrest in human K562 cells assessed as decrease in cells accumulation at S phase measured after 24 to 72 hrs by flow cytometry analysis; type: functional, cell-based; details: dose microM 5-20, time hrs 24-72; method in brief: as §3
K562 [11] = test: Potentiation of imatinib-induced antitumor activity against human K562 cells xenografted in mouse assessed as reduction in tumor volume at 100 mg/kg, ip administered for 30 days co-treated with imatinib at 100 mg/kg and measured every day for 30 days; type: functional, organism-based; details: time 30.0 day
Method in brief: (§6)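 Mice implanted subcutaneously in the right rear flank with 6 × 10⁶ K562 cells/100 μl in 50% matrigel. Dosed intraperitoneally: compound alone 200 mg/kg, or compound 100 mg/kg plus imatinib 100 mg/kg; controls were imatinib 100 mg/kg and saline. Tumour volume tracked over time, n = 6. Dunnett's test against control.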

PC-3 = test: Antiproliferative activity against human PC-3 cells assessed as cell growth inhibition; type: functional; method in brief: as §1
K562 [12] = test: Induction of apoptosis in human K562 cells assessed as increase in cleaved PARP1 expression at 5 to 20 uM measured after 72 hrs by Western blot analysis; type: functional, cell-based; details: dose microM 5-20, time 72.0 hrs
Method in brief: (§7)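 K562 cells treated 72 h at 5, 10 or 20 µM alongside DMSO vehicle control. Cleaved PARP1 and caspase 3 detected by Western blot and normalised to actin. Means of at least two experiments, SD.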

[13] = Acute toxicity in po dosed mouse assessed as mortality; type: organism-based; details: in vivo; method in brief: as §5
HOP-62 = test: Antiproliferative activity against human HOP-62 cells assessed as cell growth inhibition; type: functional; method in brief: as §1
K562 [14] = test: Cell cycle arrest in human K562 cells assessed as increase in cells accumulation at G0/G1 phase at 5 to 20 uM measured by flow cytometry analysis; type: functional, cell-based; details: dose microM 5-20, time hrs 24-72, TDE = time-dependent effect; method in brief: as §3
K562 [15] = test: Downregulation of PCNA expression in human K562 cells at 10 to 20 uM measured after 48 to 72 hrs by Western blot analysis; type: functional, cell-based; details: dose microM 10-20, time hrs 48-72; method in brief: as §2
K562 [16] = test: Induction of apoptosis in human K562 cells assessed as increase in activated caspase-3 expression at 5 to 20 uM measured after 72 hrs by Western blot analysis; type: functional, cell-based; details: dose microM 5-20, time 72.0 hrs; method in brief: as §7
K562 [17] = test: Antitumor activity against human K562 cells xenografted in mouse assessed as reduction in tumor volume at 200 mg/kg, ip administered for 30 days and measured every day for 30 days; type: functional, organism-based; details: time 30.0 day; method in brief: as §6
K562 [18] = test: Cell cycle arrest in human K562 cells assessed as decrease in cells accumulation at G2/M phase measured after 24 to 72 hrs by flow cytometry analysis; type: functional, cell-based; details: dose microM 5-20, time hrs 24-72; method in brief: as §3
[19] = Acute toxicity in po dosed mouse assessed as maximum tolerated dose; type: organism-based; details: in vivo; method in brief: as §5
MCF7 = test: Antiproliferative activity against human MCF7 cells assessed as cell growth inhibition; type: functional; method in brief: as §1
K562 [20] = test: Potentiation of imatinib-induced anticancer activity against human K562 cells assessed as cell growth inhibition at 1 uM by MTT assay (reference value: 71%); type: functional; details: read-out: GI
K562 [21] = test: Cell cycle arrest in human K562 cells assessed as decrease in cells accumulation at G2/M phase at 5 to 20 uM measured by flow cytometry analysis; type: functional, cell-based; details: dose microM 5-20, time hrs 24-72, TDE = time-dependent effect; method in brief: as §3
K562 [22] = test: Cell cycle arrest in human K562 cells assessed as accumulation at G0/G1 phase at 5 uM measured after 24 hrs by flow cytometry analysis; type: functional, cell-based; method in brief: as §4
K562 [23] = test: Cell cycle arrest in human K562 cells assessed as increase in cells accumulation at G0/G1 phase measured after 24 to 72 hrs by flow cytometry analysis; type: functional, cell-based; details: dose microM 5-20, time hrs 24-72; method in brief: as §3
K562 [24] = test: Downregulation of cyclin-D1 expression in human K562 cells at 10 to 20 uM measured after 24 hrs by Western blot analysis; type: functional, cell-based; details: dose microM 10-20, time 24.0 hrs; method in brief: as §2
K562 [25] = test: Downregulation of PCNA expression in human K562 cells at 10 to 20 uM measured after 48 hrs by Western blot analysis; type: functional, cell-based; details: dose microM 10-20, time 48.0 hrs; method in brief: as §2
K562 [26] = test: Downregulation of cyclin-D1 expression in human K562 cells at 10 to 20 uM measured after 48 to 72 hrs by Western blot analysis; type: functional, cell-based; details: dose microM 10-20, time hrs 48-72; method in brief: as §2
K562 [27] = test: Downregulation of PCNA expression in human K562 cells at 20 uM measured after 72 hrs by Western blot analysis; type: functional, cell-based; method in brief: as §2

Structure (SMILES): O=C(COc1ccc(/C=C2\SC(=O)NC2=O)cc1)Nc1cccc(C(F)(F)F)c1
- GI50 (MOLT-4): 47.3 µM
- GI50 (MDA-MB-435): > 100 µM
- GI50 (HL-60): 73.3 µM
- GI50 (U-937): 49.1 µM
- viability [1]: > 70%
- GI50 (DU-145): 59.2 µM
- GI50 (Jurkat): 26.5 µM

Structure (SMILES): O=C(COc1ccc(/C=C2\SC(=O)NC2=O)cc1)Nc1ccc(Cl)cc1C(F)(F)F
- inhibition of growth at 1 µM (K562 [2]): 65%
- GI50 (MOLT-4): 32.5 µM
- GI50 (KB): > 100 µM
- inhibition (K562 [3]): inactive
- Activity (K562 [4]): Tde
- Activity (K562 [5]): Active
- Activity (K562 [6]): Active
- Activity [7]: Non-Toxic
- GI50 [8]: 86.8 µM
- GI50 (K562 [9]): 230 nM
- Activity (K562 [10]): Dose-dependent effect
- Activity (K562 [11]): Active
- GI50 (PC-3): > 100 µM
- Activity (K562 [12]): Dose-dependent effect
- Activity [13]: Non-Toxic
- GI50 (HOP-62): > 100 µM
- GI50 (HL-60): 56.7 µM
- Activity (K562 [14]): Tde
- inhibition (K562 [15]): Active
- Activity (K562 [16]): Dose-dependent effect
- Activity (K562 [17]): Active
- Activity (K562 [18]): Dose-dependent effect
- GI50 (U-937): 67.5 µM
- MTD [19]: 2000 mg/kg
- viability [1]: > 70%
- GI50 (MCF7): 49.7 µM
- inhibition of growth at 1 µM (K562 [20]): 82%
- Activity (K562 [21]): Tde
- Activity (K562 [22]): Active
- GI50 (Jurkat): 28.9 µM
- Activity (K562 [23]): Dose-dependent effect
- inhibition (K562 [24]): inactive

Structure (SMILES): O=C(COc1ccc(/C=C2\SC(=O)NC2=O)cc1)Nc1ccc(F)cc1F
- inhibition of growth at 1 µM (K562 [2]): 62%
- inhibition (K562 [25]): inactive
- GI50 (MOLT-4): 40.3 µM
- GI50 (KB): > 100 µM
- inhibition (K562 [3]): inactive
- Activity (K562 [4]): Tde
- Activity (K562 [5]): Active
- Activity (K562 [6]): Active
- Activity [7]: Non-Toxic
- GI50 [8]: 61.4 µM
- GI50 (K562 [9]): 900 nM
- Activity (K562 [10]): Dose-dependent effect
- Activity (K562 [11]): Active
- GI50 (PC-3): > 100 µM
- Activity [13]: Non-Toxic
- GI50 (HOP-62): > 100 µM
- GI50 (HL-60): 47.8 µM
- Activity (K562 [14]): Tde
- Activity (K562 [17]): Active
- Activity (K562 [18]): Dose-dependent effect
- GI50 (U-937): 35.6 µM
- MTD [19]: 2000 mg/kg
- viability [1]: > 70%
- GI50 (MCF7): 65.8 µM
- inhibition of growth at 1 µM (K562 [20]): 79%
- inhibition (K562 [26]): Active
- Activity (K562 [21]): Tde
- inhibition (K562 [27]): Active
- Activity (K562 [22]): Active
- GI50 (Jurkat): 34.6 µM
- Activity (K562 [23]): Dose-dependent effect
- inhibition (K562 [24]): inactive
